# Assay outcomes deposited in PubChem BioAssay by Broad Institute.
# Most compounds without a hit are left out; they make up all but 2.6% or so of the library.
# dFosB act-1: activators of delta FosB homodimer, primary screen, biochemical, fluorescence polarization, TAMRA-CDK5 oligo, single point | Protein FosB (Mus musculus), P13346 | purified delta FosB; percent of positive-control signal above neutral wells | activation, % at 25 µM | 340,000 tested, 0.99% active;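 active = mean activation above about 17%, with every replicate also reaching it, limit read from the data, passing the limit was not always enough; inconclusive = only one of the two conditions met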
# PvdQ acylase: P. aeruginosa PvdQ acylase inhibitors, primary screen, biochemical, fluorescence, plate reader and imaging, single point; PvdQ acylase [Pseudomonas aeruginosa LESB58]; purified PvdQ acylase; inhibition, % at 10 µM; 340,000 tested, 0.063% active; in the data active = inhibition above about 30%, passing the limit was not always enough; inconclusive = no clear call, values can overlap the other calls;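 also: 0% = vehicle neutral wells and 100% = reference inhibitor wells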
# Ecoli rRNA inh: reduced GFP signal of wild-type E. coli, primary screen, bacterial rRNA inhibitor project, GFP/RFP fluorescence, OD600, single point; 350,000 tested, 1.6% active; GFP signal change (wild-type ribosome), % (no concentration beside the values); E. coli WT GFP vs humanized-ribosome RFP mutants, 24 h; active compounds read low; DMSO median 0, no signal -100;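 active = significant combined selectivity score with lowered wild-type GFP, culture density cut under 30%, mutant RFP and density less affected; inactive = any of these conditions unmet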
# Xi reactivation: activators of inactive X chromosome reactivation, primary screen, imaging, XiGFP fibroblasts, GFP high-content imaging, set 2 | 360,000 tested, 0.055% active | XiGFP mouse fibroblasts, % GFP-positive cells imaging, 3 d; cells co-treated with 5-aza-dC sensitizer; scaled so ellipticine positive control = 100% | activation, % at 7.58 µM;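 active = mean normalized replicate activation at least 10% and every replicate at or above 10%; inconclusive = only one of the two criteria met; inactive = mean below 10% and not all replicates reach 10%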;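 also: 0% = median of on-plate neutral control wells and 100% = ellipticine 6 µM median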
#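 Material: XiGFP fibroblasts, SV40-immortalized; Buffer or medium: DMEM containing 5-aza-dC; Compound dosing: single point; Times: 3 days compound exposure.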
# SR-BI DiI inh: inhibitors of SR-BI mediated HDL lipid uptake, primary screen, ldlA[mSR-BI] cells, fluorescence, single point | Scavenger receptor class B member 1 (Mus musculus), Q61009 | ldlA[mSR-BI] CHO cells, DiI-HDL uptake fluorescence, 3 h | inhibition, % at 12.5 µM | 320,000 tested, 0.96% active;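 active = mean replicate inhibition of at least 70% and a set share of replicates each scoring 70 or more; inconclusive = meets just one of the two criteria; inactive = fails both criteria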;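 also: 0% = median of neutral control wells and 100% = median of positive control wells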
# Target sequence (Q61009 whole entry, looked up): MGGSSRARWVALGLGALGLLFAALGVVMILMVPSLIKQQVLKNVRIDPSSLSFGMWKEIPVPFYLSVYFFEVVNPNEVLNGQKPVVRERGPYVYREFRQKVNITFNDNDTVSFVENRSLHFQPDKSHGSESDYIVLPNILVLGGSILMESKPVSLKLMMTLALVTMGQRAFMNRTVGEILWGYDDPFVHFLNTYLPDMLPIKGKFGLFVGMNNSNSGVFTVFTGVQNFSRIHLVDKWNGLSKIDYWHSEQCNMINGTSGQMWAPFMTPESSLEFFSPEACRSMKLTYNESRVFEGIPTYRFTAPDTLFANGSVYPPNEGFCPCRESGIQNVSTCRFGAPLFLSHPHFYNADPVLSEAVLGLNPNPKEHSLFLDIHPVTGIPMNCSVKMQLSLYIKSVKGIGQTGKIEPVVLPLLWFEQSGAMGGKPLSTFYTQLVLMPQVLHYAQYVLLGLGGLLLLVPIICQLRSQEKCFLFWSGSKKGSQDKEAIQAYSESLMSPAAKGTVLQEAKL
# SR-BI uptake up: activators of SR-BI mediated DiI-HDL uptake, primary screen, ldlA[mSR-BI] CHO cells, DiI fluorescence; AID 504775, 2011; activation, % at 12.5 µM; 320,000 tested, 0.096% active; 3 h; 100 = double the neutral-control signal;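 active = mean replicate activation of at least 60% and every replicate at or above 60%; inconclusive = mean or all-replicate condition met, but not both; inactive = mean below 60% and not all replicates reaching 60%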;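 also: 0% = median plate neutral-control signal and 100% = twice that signal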
#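 Test system: SR-BI-overexpressing, LDLR-lacking CHO cells; Also added: labelled HDL, 10 µg/mL; Measured by: bottom-read cell fluorescence after medium removal, ex 550/em 595 nm; Timing: 3 h uptake period with compound, 37 °C; Buffer or medium: F12, 0.5% BSA, 25 mM HEPES; Doses: single compound concentration, delivered by pin transfer.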
# dFosB act-2: activators of mouse delta FosB DNA binding, confirmation, biochemical, fluorescence polarization, TAMRA-CDK5 oligo, cherry-picked samples; shares compounds with dFosB act-1; purified delta FosB; normalised: neutral wells 0, positive control 100; activation, % at 24.9 µM; 2,400 tested, under 10 active;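 active = highest replicate activation at or above 34% and every replicate reaching that threshold; inconclusive = meets only one of the two criteria; inactive = meets neither criterion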;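 also: higher polarization means more probe DNA bound by delta FosB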
# * = called active by the depositor; ? = inconclusive; . = no result shown.
SMILES,dFosB act-1,PvdQ acylase,Ecoli rRNA inh,Xi reactivation,SR-BI DiI inh,SR-BI uptake up,dFosB act-2
O=C(Nc1ccc(S(=O)(=O)Nc2cnc3ccccc3n2)cc1)c1cccc(OC(F)F)c1,57*,-12,1,0,.,.,1
Cc1ccc(S(=O)(=O)c2nc(Nc3ccccc3N3CCOCC3)sc2Cl)cc1,22*,-2,.,.,10,-10,3
COc1cccc(/C=N/NC(=O)CN(C2=NS(=O)(=O)c3ccccc32)c2ccccc2)c1,22*,-13,.,0,-16,16,0
Cc1ccccc1OCc1nnc(SCC(=O)Nc2ccc3nc(SCC(=O)Nc4ccccc4)sc3c2)n1C,20*,-2,.,0,32,-32,2
O=C(Cn1ncn2c(cc3ccccc32)c1=O)NCCCc1ccccc1,48*,-23,.,.,-35,35,1
Cc1ccc(OCCOc2cccc(Br)c2)c([N+](=O)[O-])n1,1,-11,.,.,34,-34,.
Cc1ccsc1C(=O)NNC(=O)Nc1ccc(Cl)c(Cl)c1,25*,6,.,.,12,-12,0
C[C@@H]1CN([C@H](C)CO)C(=O)c2cccc(NC(=O)Nc3ccc4c(c3)OCO4)c2O[C@@H]1CN(C)S(=O)(=O)c1ccc(F)cc1,.,.,11,0,.,.,.
Cn1nc(C(=O)Nc2cccc(Cl)c2)cc1C(=O)Nc1cccc(Cl)c1,33*,-9,9,0,59,-59,2
N#Cc1c(NCCN)nc(-c2ccco2)c2c1CCCC2,26*,-19,.,.,-5,5,4
Clc1ccc2c(c1)c1cc(Cl)ccc1n2CN1CCOCC1,-3,12,.,.,25,-25,.
CC(C)c1ccc(NC(=O)Cn2nnc(C(=O)NCc3ccc4c(c3)OCO4)c2N)cc1,31*,4,13,0,4,-4,-3
C[C@H]1CN([C@@H](C)CO)C(=O)c2cc(C#CCc3ccccc3)cnc2O[C@H]1CN(C)Cc1cccc(F)c1,.,.,-6,0,.,.,.
CCOn1c(=O)c(-c2ccc(OC)cc2)[n+]([O-])c2ccccc21,-11,-5,.,.,3,-3,.
COc1ccc(NS(=O)(=O)c2cccc(NC(=O)COc3ccccc3[N+](=O)[O-])c2)cc1,25*,-17,7,0,28,-28,1
COc1cc(/C=N\NC(=O)c2ccc(Cn3nc([N+](=O)[O-])c(Cl)c3C)o2)ccc1O,-6,-4,.,.,46,-46,.
COc1cc(-c2nc3cnccn3c2NC(C)(C)CC(C)(C)C)ccc1O,1,13,4,0,55,-55,.
O=C(Cn1nnc2c(cnn2-c2ccccc2)c1=O)NCc1cccs1,38*,-12,.,.,6,-6,5
CCOC(=O)CC1C(=O)NCCN1C(=O)c1ccc(F)cc1F (stereo not given),-3,-11,.,.,-12,12,.
C=C(Br)Cn1cnc2ccccc21,3,-3,-2,0,1,-1,.
COc1ccc(-c2cc3c(=O)n(CC(=O)Nc4ccc(C(C)=O)cc4)ncn3n2)cc1,74*,-13,18,0,13,-13,-2
CCc1ccc(NC(=O)Cn2c(=O)c3cccn3c3ccccc32)cc1,32*,-13,0,0,-2,2,5
Cn1cnnc1Sc1cc(N2CCN(S(=O)(=O)c3ccc4ccccc4c3)CC2)ccc1[N+](=O)[O-],19*,-8,.,.,31,-31,-1
O=C(Nc1ccc(F)cc1)N1CC(=O)N2[C@H](CO)[C@@H](c3ccc(-c4ccccc4)cc3)[C@@H]2C1,.,.,-38,0,.,.,.
CCn1c(C)c(C2=CCN(S(=O)(=O)c3ccccc3)CC2)c2ccccc21,31*,-9,.,0,-15,15,0
SMILES,dFosB act-1,PvdQ acylase,Ecoli rRNA inh,Xi reactivation,SR-BI DiI inh,SR-BI uptake up,dFosB act-2
CCOc1cccc(-c2c(C(=O)N/N=C/c3ccc(Br)cc3)nnn2-c2nonc2N)c1,29*,-11,-11,0,29,-29,4
Cn1c(SCc2ccccn2)nc2c1c(=O)[nH]c(=O)n2C,0,-17,11,0,-18,18,.
Cc1cccc(/C=N/NC(=O)c2ccc(NC(=O)c3ccc(Cl)cc3)cc2)n1,41*,-6,-1,0,77*,-77,7
CCCNC(=O)N(C)C[C@@H]1Oc2ncc(-c3ccc(C(=O)N(C)C)cc3)cc2C(=O)N([C@@H](C)CO)C[C@H]1C,.,.,5,2,.,.,.
Cc1cc(NC(=O)c2ccc(Br)c([N+](=O)[O-])c2)no1,46*,64*,4,0,1,-1,1
Cc1ccc(S(=O)(=O)Nc2ccc3c(c2)nc2n3CCN(Cc3ccccc3)C2)cc1,5,-8,.,.,-15,15,.
CC(C)(C)c1csc(NNC(=O)c2ccc(Br)cc2)n1,-4,-2,9,0,32,-32,.
O=C(/C=C/c1ccc(Cl)cc1Cl)c1nc2ccccc2[nH]1,40*,5,.,.,4,-4,6
Cc1cccc(NC(=O)C2(C)CC3c4ccccc4C2c2ccccc23)c1 (stereo not given),29*,-16,.,.,1,-1,5
O=C(OCc1ccc(Cl)cc1)c1cccnc1Cl,7,15,-6,0,-9,9,.
NC(=O)c1c(NC(=O)c2ccccc2C(=O)O)sc2c1CCCC2,6,-16,4,0,-12,12,.
